Each block holds one molecule with its values, some of them ahead of it. Where a SMILES comes first, the peptide text is derived from it. [ ]: non-standard residue; d: D form.
Tests used:
[1] = molecular target: T1, Solute carrier organic anion transporter family member 1B1 (OATP1B1) (Homo sapiens, UniProt Q9Y6L6); assay: TP_TRANSPORTER: inhibition of E1S uptake (E1S: 0.004 uM, DADLE: 1000 uM) in Xenopus laevis oocytes; assay type: functional, cell-based, Oocyte; parameters: scale not given: the % may be the effect or the level left; conditions: probe E1S (0.004 uM), read-out: Activity
T1 sequence (Q9Y6L6 whole entry): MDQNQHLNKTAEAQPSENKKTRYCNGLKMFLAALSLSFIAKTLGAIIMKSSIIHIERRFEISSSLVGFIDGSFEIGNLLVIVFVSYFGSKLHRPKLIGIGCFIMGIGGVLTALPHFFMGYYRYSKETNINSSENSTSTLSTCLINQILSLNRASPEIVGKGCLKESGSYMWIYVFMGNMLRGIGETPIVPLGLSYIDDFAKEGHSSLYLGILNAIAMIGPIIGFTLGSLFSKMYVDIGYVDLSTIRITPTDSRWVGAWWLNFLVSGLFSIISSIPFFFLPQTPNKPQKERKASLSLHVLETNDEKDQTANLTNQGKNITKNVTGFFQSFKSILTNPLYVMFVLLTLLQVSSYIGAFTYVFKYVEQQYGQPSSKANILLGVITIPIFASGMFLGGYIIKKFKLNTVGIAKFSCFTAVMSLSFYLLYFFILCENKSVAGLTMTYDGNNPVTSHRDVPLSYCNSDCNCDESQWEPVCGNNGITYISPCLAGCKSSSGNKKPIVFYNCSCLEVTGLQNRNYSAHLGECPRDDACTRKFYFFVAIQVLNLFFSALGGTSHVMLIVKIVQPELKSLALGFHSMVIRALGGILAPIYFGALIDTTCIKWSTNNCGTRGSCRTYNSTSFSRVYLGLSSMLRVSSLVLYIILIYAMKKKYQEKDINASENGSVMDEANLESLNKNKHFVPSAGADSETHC
Outline: (§1)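 Oocytes injected with OATP-C cRNA (25 ng), cultured 3 days in modified Barth's solution, then incubated 30 min at 25 °C in medium 1 (pH 7.4) with [3H]estrone-3-sulfate (4 nM) plus or minus inhibitor. OATP-C-specific uptake = total minus water-injected oocyte uptake, expressed as percent of control; mean ± s.e.m., n = 5–10.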

[2] = molecular target: T1, Solute carrier organic anion transporter family member 1B1 (OATP1B1); assay: TP_TRANSPORTER: inhibition of E1S uptake (E1S: 0.004 uM, Quinidine: 500 uM) in Xenopus laevis oocytes; assay type: functional, cell-based, Oocyte; parameters: scale not given: the % may be the effect or the level left; conditions: probe E1S (0.004 uM), read-out: Activity; outline: as §1
[3] = molecular target: T2, Solute carrier organic anion transporter family member 1B1 (Homo sapiens, UniProt Q9Y6L6); assay: TP_TRANSPORTER: inhibition of E1S uptake (E1S: 0.004 uM, Gly4: 5000 uM) in Xenopus laevis oocytes; assay type: functional, cell-based; conditions: oocyte; outline: as §1
T2 sequence (Q9Y6L6 whole entry): T1 sequence (Q9Y6L6 whole entry)

[4] = molecular target: T1, Solute carrier organic anion transporter family member 1B1 (OATP1B1); assay: TP_TRANSPORTER: inhibition of DPDPE uptake (DPDPE: 0.02 uM) in Xenopus laevis oocytes; assay type: functional, cell-based, Oocyte; parameters: scale not given: the % may be the effect or the level left; conditions: probe DPDPE (0.02 uM)
[5] = molecular target: T1, Solute carrier organic anion transporter family member 1B1 (OATP1B1); assay: TP_TRANSPORTER: inhibition of E1S uptake (E1S: 0.004 uM, des-tyrosine DADLE: 1000 uM) in Xenopus laevis oocytes; assay type: functional, cell-based, Oocyte; parameters: scale not given: the % may be the effect or the level left; conditions: probe E1S (0.004 uM), read-out: Activity; outline: as §1
[6] = molecular target: T1, Solute carrier organic anion transporter family member 1B1 (OATP1B1); assay: in vitro; conditions: xenopus laevis, Xenopus laevis oocytes, probe E1S (0.004 uM)
[7] = molecular target: T1, Solute carrier organic anion transporter family member 1B1 (OATP1B1); assay: TP_TRANSPORTER: inhibition of E1S uptake (E1S: 0.004 uM, BSP: 50 uM) in Xenopus laevis oocytes; assay type: functional, cell-based, Oocyte; parameters: scale not given: the % may be the effect or the level left; conditions: probe E1S (0.004 uM), read-out: Activity; outline: as §1
[8] = molecular target: T1, Solute carrier organic anion transporter family member 1B1 (OATP1B1); assay: TP_TRANSPORTER: inhibition of E1S uptake (E1S: 0.004 uM, Ala5: 5000 uM) in Xenopus laevis oocytes; assay type: functional, cell-based, Oocyte; parameters: scale not given: the % may be the effect or the level left; conditions: probe E1S (0.004 uM), read-out: Activity; outline: as §1
[9] = molecular target: T2, Solute carrier organic anion transporter family member 1B1; assay: TP_TRANSPORTER: uptake of [D-Pen2,D-Pen5]-enkephalin at a concentration of 0.02 u M in Xenopus laevis oocytes; assay type: functional, cell-based; conditions: oocyte, 0.02 µM
Outline: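 OATP-C cRNA- or water-injected oocytes incubated 60 min at 25 °C in medium 1 (pH 7.4) with [3H]DPDPE (20 nM). Washed with ice-cold buffer, solubilized in 5% SDS, radioactivity counted. Uptake given as cell-to-medium ratio (uptake amount divided by medium concentration); mean ± s.e.m., n = 5–10.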

[10] = molecular target: T2, Solute carrier organic anion transporter family member 1B1; assay: TP_TRANSPORTER: inhibition of E1S uptake (E1S: 0.004 uM, YdAG: 1000 uM) in Xenopus laevis oocytes; assay type: functional, cell-based; conditions: oocyte; outline: as §1
[11] = molecular target: T2, Solute carrier organic anion transporter family member 1B1; assay: TP_TRANSPORTER: inhibition of E1S uptake (E1S: 0.004 uM, CCK-8: 100 uM) in Xenopus laevis oocytes; assay type: functional, cell-based; parameters: scale not given: the % may be the effect or the level left; conditions: oocyte; outline: as §1
[12] = molecular target: T1, Solute carrier organic anion transporter family member 1B1 (OATP1B1); assay: TP_TRANSPORTER: inhibition of E1S uptake (E1S: 0.004 uM, YGG: 1000 uM) in Xenopus laevis oocytes; assay type: functional, cell-based, Oocyte; parameters: scale not given: the % may be the effect or the level left; conditions: probe E1S (0.004 uM), read-out: Activity; outline: as §1
[13] = molecular target: T2, Solute carrier organic anion transporter family member 1B1; assay: TP_TRANSPORTER: inhibition of E1S uptake (E1S: 0.004 uM, PAH: 500 uM) in Xenopus laevis oocytes; assay type: functional, cell-based; conditions: oocyte; outline: as §1
[14] = molecular target: T2, Solute carrier organic anion transporter family member 1B1; assay: TP_TRANSPORTER: inhibition of E1S uptake (E1S: 0.004 uM, Ala4: 5000 uM) in Xenopus laevis oocytes; assay type: functional, cell-based; conditions: oocyte; outline: as §1
[15] = molecular target: T2, Solute carrier organic anion transporter family member 1B1; assay: TP_TRANSPORTER: inhibition of E1S uptake (E1S: 0.004 uM, Carnitine: 50 uM) in Xenopus laevis oocytes; assay type: functional, cell-based; conditions: oocyte; outline: as §1

Compound: CC(C)C[C@@H](NC(=O)[C@H](Cc1ccccc1)NC(=O)CNC(=O)[C@@H](C)NC(=O)[C@@H](N)Cc1ccc(O)cc1)C(=O)O [DADLE]
activity at 1000 µM [1]: 35.4%

activity at 500 µM [2]: 81%
Compound: C=C[C@H]1C[N@@]2CC[C@H]1C[C@@H]2[C@@H](O)c1ccnc2ccc(OC)cc12 [QUINIDINE]

Activity [3]: is not an inhibitor [-]
Compound: NCC(=O)NCC(=O)NCC(=O)NCC(=O)O (H-GGGG-OH)

Activity [4]: 50%
Compound: C[C@]12CC[C@@H]3c4ccc(OS(=O)(=O)O)cc4CC[C@H]3[C@@H]1CCC2=O [ESTRONE SULFURIC ACID]

Compound: CC(C)C[C@@H](NC(=O)[C@H](Cc1ccccc1)NC(=O)CNC(=O)[C@@H](C)N)C(=O)O
activity at 1000 µM [5]: 62.5%

Compound: CC(C)C[C@H](NC(=O)[C@H](Cc1ccccc1)NC(=O)CNC(=O)CNC(=O)[C@@H](N)Cc1ccc(O)cc1)C(=O)O [ENKEPHALIN]
activity at 1000 µM [6]: 26.8%

Compound: O=C1OC(c2ccc(O)c(S(=O)(=O)O)c2)(c2ccc(O)c(S(=O)(=O)O)c2)c2c(Br)c(Br)c(Br)c(Br)c21 [SULFOBROMOPHTHALEIN SODIUM]
Activity [4]: 25%
activity at 50 µM [7]: 8%

activity at 5000 µM [8]: 86.3%
Compound: C[C@H](N)C(=O)N[C@@H](C)C(=O)N[C@@H](C)C(=O)N[C@@H](C)C(=O)N[C@@H](C)C(=O)O

Compound: CC1(C)SSC(C)(C)[C@@H](NC(=O)[C@@H](N)Cc2ccc(O)cc2)C(=O)NCC(=O)N[C@@H](Cc2ccccc2)C(=O)N[C@H]1C(=O)O
Activity [9]: substrate [+]

Compound: C[C@@H](NC(=O)[C@@H](N)Cc1ccc(O)cc1)C(=O)NCC(=O)O (H-Tyr-[dA]-Gly-OH)
Activity [10]: is not an inhibitor [-]

Compound: CSCC[C@H](NC(=O)[C@H](Cc1ccc(OS(=O)(=O)O)cc1)NC(=O)[C@@H](N)CC(=O)O)C(=O)NCC(=O)N[C@@H](Cc1c[nH]c2ccccc12)C(=O)N[C@@H](CCSC)C(=O)N[C@@H](CC(=O)O)C(=O)N[C@@H](Cc1ccccc1)C(N)=O [SINCALIDE]
Activity [11]: 9.1%

Compound: N[C@@H](Cc1ccc(O)cc1)C(=O)NCC(=O)NCC(=O)O (H-Tyr-Gly-Gly-OH)
activity at 1000 µM [12]: 77.2%

Activity [13]: is not an inhibitor [-]
Compound: Nc1ccc(C(=O)NCC(=O)O)cc1 [AMINOHIPPURIC ACID]

Activity [14]: is not an inhibitor [-]
Compound: C[C@H](N)C(=O)N[C@@H](C)C(=O)N[C@@H](C)C(=O)N[C@@H](C)C(=O)O (H-AAAA-OH)

Activity [15]: is not an inhibitor [-]
Compound: C[N+](C)(C)CC(O)CC(=O)[O-] (stereo unspecified) [CARNITINE]

From ChEMBL document CHEMBL2074476, “Contribution of organic anion transporting polypeptide OATP-C to hepatic elimination of the opioid pentapeptide analogue [D-Ala2, D-Leu5]-enkephalin” (J Pharm Pharmacol, 2003)
